An excerpt weighted towards active compounds, which were near 4.5% of everything screened.
MrgX1 antag: human MrgX1 receptor antagonism, primary screen | hit rate 1.3% among 310,000 | AID 588676 | Q96LB2 | B-score at 10 µM | MRGX1-HEK293 calcium flux, Fluo-4, BAM8-22 antagonism; stronger effect = lower value;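 active = calcium-response B-score plate-corrected more than 3 library SD below zero, starting fluorescence within 5 deviations, no agonist response on first addition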;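 also: peak minus trough fluorescence over baseline after final BAM8-22 challenge near maximal dose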
Target sequence (Q96LB2 whole entry, looked up): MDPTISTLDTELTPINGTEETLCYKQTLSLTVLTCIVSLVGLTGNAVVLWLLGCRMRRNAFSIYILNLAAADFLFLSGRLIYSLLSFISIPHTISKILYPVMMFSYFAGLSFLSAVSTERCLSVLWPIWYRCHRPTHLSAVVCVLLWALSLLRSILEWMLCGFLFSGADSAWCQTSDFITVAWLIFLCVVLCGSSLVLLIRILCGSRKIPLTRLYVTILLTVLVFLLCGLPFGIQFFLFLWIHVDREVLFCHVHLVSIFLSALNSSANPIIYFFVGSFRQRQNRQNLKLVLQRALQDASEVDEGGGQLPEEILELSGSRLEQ
RGS4 act: potentiators or activators of RGS4. AID 463111. hit rate 0.92% among 310,000. HEK293 M3R/inducible RGS4, carbachol calcium flux Fluo4; stronger effect = lower value. B-score at 10 µM;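 active = B-score of the integrated calcium signal more than 4 SD below the library mean, with starting fluorescence not abnormally high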;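 also: negative B-score means reduced calcium response which marks RGS4 activation or potentiation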
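System – HEK293 FlpIn-TREx cells, stable M3R, doxycycline-inducible RGS4 · Reagent – ECmax carbachol challenge · Times – compound preincubation 20 min at room temperature before agonist · Technique – Fluo4 fluorescence kinetic imaging of calcium · Measure – B score of integrated Fluo4 ratio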
MrgX1 allo act: human MrgX1 positive allosteric modulation, primary screen; Q96LB2; MrgX1-HEK293, Fluo-4 calcium flux, FDSS; stronger effect = higher value; B-score at 10 µM; hit rate 0.63% among 310,000;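 active = plate-corrected calcium response at least 3 library SD above typical, normal starting fluorescence, not activating the receptor alone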;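 also: compound read alongside a low EC10 to EC30 dose of BAM8-22 agonist; peak minus trough fluorescence over baseline measured at the second addition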
PHOSPHO1 block: PHOSPHO1 (human) inhibition; Q8TCT1; recombinant PHOSPHO1, absorbance phosphatase assay; inhibition, % at 13.3 µM; hit rate 1.1% among 290,000; AID 1565; in the data active = inhibition above about 60%
MrgX1 agonist: activates human MrgX1 receptor signaling | MrgX1-HEK293 cells, Fluo-4 calcium fluorescence, agonist mode; stronger effect = higher value | B-score at 10 µM | hit rate 0.44% among 310,000 | AID 588627;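 active = calcium response B-score plate-corrected fluorescence ratio at least 3 library SD, with starting fluorescence B-score inside 5 SD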
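Assay system: stable human MrgX1 HEK293 cell line. Quantity: 15,000 cells per well. Schedule: cells plated overnight, dye loaded 0.5 h 37 °C, 0.5 h room temperature. Detection: Fluo-4 NW calcium-flux fluorescence, kinetic read. Read-out basis: peak-minus-minimum fluorescence over baseline, converted to B scores. Control set: positive and negative control wells on each plate.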
RGS4 block: inhibitors of human RGS4 | P49798 | HEK293 M3R/RGS4 inducible, Fluo-4 calcium flux; stronger effect = higher value; triggered by carbachol at its EC20 | B-score at 10 µM | hit rate 0.45% among 310,000;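 active = B-score, a plate-corrected calcium signal, over three deviations above library mean, with baseline fluorescence within five deviations of library mean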;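 also: RGS4 expression induced by doxycycline in cells with stable M3 receptor; B-score is computed from the integrated fluorescence ratio over baseline after carbachol; higher B-score means a larger calcium signal and so more RGS4 inhibition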
Target sequence (P49798 whole entry, looked up): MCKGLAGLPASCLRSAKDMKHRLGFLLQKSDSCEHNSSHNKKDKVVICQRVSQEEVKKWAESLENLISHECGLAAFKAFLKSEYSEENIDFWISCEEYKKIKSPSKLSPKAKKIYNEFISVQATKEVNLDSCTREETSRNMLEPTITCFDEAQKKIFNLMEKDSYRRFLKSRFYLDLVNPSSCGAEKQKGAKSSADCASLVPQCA
Active calls of the source: *; i = inactive; x = not tested or not shown.

SMILES	MrgX1 antag	RGS4 act	MrgX1 allo act	PHOSPHO1 block	MrgX1 agonist	RGS4 block
Cc1cc(OC(=O)c2ccccc2C(F)(F)F)c([N+](=O)[O-])c(=O)[nH]1	i	i	i	25	i	i
Cc1nn(-c2ccccc2)c(Cl)c1/C=N/NC(N)=O	i	i	i	28	i	i
COc1ccc2nc3cccc(OC)c3nc2c1	i	i	i	34	i	i
FC(F)Sc1ccc(N=C2NN=C(c3ccc4c(c3)OCCO4)CS2)cc1	i	i	i	64*	i	i
Nc1nc(-c2ccccc2)c(-c2ccccc2)n1N	i	i	9.3*	35	i	i
COc1ccc(/C(C)=N/NC(=O)CNC(=O)c2cccnc2)cc1OC	i	i	i	14	i	i
CC(C)(C)c1cc(NC(=O)CSc2nncs2)n(-c2ccccc2)n1	i	i	i	-3	i	i
C#CCOCCOCCOCCNc1nc(N2CCN(C(=O)[C@H](CCC(=O)O)n3cc(C(N)CC(C)C)nn3)CC2)nc(N2CCN(C(=O)[C@H](Cc3ccc(O)cc3)n3cc(C(N)[C@H](C)CC)nn3)CC2)n1 (stereo partly drawn)	i	i	i	35	i	i
COc1ccc(S(=O)(=O)N(C(=O)C(C)C)c2ccc3oc(=O)sc3c2)cc1	i	i	i	97*	i	i
CCOc1ccc(C(=O)N(Cc2ccccc2)c2cccc(C)c2)cc1OC	i	i	i	15	i	i
Cc1ccc(Cn2c(SCC(C)C)nc3c2c(=O)[nH]c(=O)n3C)cc1	i	i	i	90*	i	i
Cc1cc(C)n2c(=S)[nH]nc2n1	i	i	i	96*	i	i
CCN(CC(=O)Nc1c(F)cccc1F)C(=O)c1ccc(C)c(S(=O)(=O)N2CCCCC2)c1	i	i	i	x	i	i
Cc1cccc(N(C(=O)CNC(=O)c2cccs2)C(C(=O)NC2CCCC2)c2ccncc2)c1 (stereo not drawn)	i	i	i	36	i	i
Cc1ccc(/C=C/C2=Cc3c(sc(NC(=O)CSc4n[nH]c(N)n4)c3C#N)C(C)(C)C2)o1	-5.4*	i	i	-95	i	i
O=C(Nc1ccc(OC(F)(F)F)cc1)Nc1cccc([N+](=O)[O-])c1	-6.6*	i	i	-14	i	i
O=C(O)c1ccc(S(=O)(=O)NCC2CCCO2)cc1 (stereo not drawn)	i	i	i	24	i	i
FC(F)(F)c1nc(-c2ccncc2)ncc1-c1nnnn1-c1ccccc1	i	i	i	38	i	i
COc1ccc(NC(=S)NC(=O)/C=C/c2ccc(F)cc2)cc1	i	i	i	31	i	i
Oc1ccc2ccccc2c1/C=N/c1nc2c(s1)CCCC2	i	i	i	76*	i	i
CC(C)(C)c1ccc(-n2ncc3c2CCCC3NC(=O)CCN2CCCCC2=O)cc1 (stereo not drawn)	i	i	i	-29	i	i
CCc1ccc(C2c3[nH]c4ccccc4c3CCN2C(=O)c2cc[n+]([O-])cc2)cc1 (stereo not drawn)	i	i	i	37	i	i
NS(=O)(=O)c1ccc(CCNCc2cc(Cl)ccc2OCc2ccccc2)cc1	-7.2*	i	i	34	i	i
NS(=O)(=O)c1ccc(CCNCc2cc(Br)ccc2OCc2ccccc2F)cc1	-4.7*	i	i	-24	i	i
CCCCCCCC(=O)NNC(=O)c1ccc([N+](=O)[O-])cc1	i	i	7*	-5	i	i
SMILES	MrgX1 antag	RGS4 act	MrgX1 allo act	PHOSPHO1 block	MrgX1 agonist	RGS4 block
CC1Cc2ccccc2N1C(=O)c1nn(C)cc1Br (stereo not drawn)	i	i	i	-13	i	i
CCNCCC(=O)N1c2ccccc2Sc2ccc(C(F)(F)F)cc21	i	-7.9*	i	8	31*	i
CC(C)C1Cc2c(C#N)c(N)n(C)c(=S)c2CO1 (stereo not drawn)	i	i	i	68*	i	i
Cc1cc2nnc(SCC(=O)N(C)C3CCS(=O)(=O)C3)n2c2ccccc12 (stereo not drawn)	i	i	i	32	i	i
COCCNc1nc2nonc2nc1NC(C)c1ccccc1Cl (stereo not drawn)	i	i	i	60*	i	i
Cn1c(SCC(=O)c2ccc(O)c(O)c2)nnc1-c1cccs1	i	i	i	62*	i	i
COc1ccc2c(c1)[nH]c1c(N3CCN(Cc4ccc5c(c4)OCO5)CC3)ncnc12	-6.1*	i	i	15	i	i
CCOc1ccc(-c2cc(C(=O)NCCCN3CCCC3)c3ccccc3n2)cc1	i	i	i	41	i	i
Cc1cccc(-n2c(SCc3ccc([N+](=O)[O-])cc3)nnc2-c2c[nH]c3ccccc23)c1	i	i	i	-65	i	i
Cc1nn(-c2ccccc2)c(Cl)c1C(=O)N1CCN(c2ncnc3c2cnn3-c2ccccc2)CC1	-7.6*	i	i	18	i	i
O=C(/C=C/c1ccccc1)Nc1cc(NC(=O)/C=C/c2ccccc2)cc(C(=O)O)c1	i	i	i	25	i	i
O=C(CC1CCCCC1)NC1CCCC1	i	i	i	-13	i	i
S=c1[nH]nc(-c2cc(-c3ccco3)[nH]n2)n1-c1ccccc1Cl	i	i	i	86*	i	i
CCSC1(SCC)N=C(N)C2(C#N)C(c3ccc(F)cc3)C12C#N (stereo not drawn)	i	i	i	6	29*	i
Cc1nc(NC(=O)CCN2C(=O)C3CC=CCC3C2=O)sc1C (stereo not drawn)	i	i	i	61*	i	i
CCOc1ccc(C(=O)NCCCN(CC)CC)cc1	-5.4*	i	i	1	i	i
N#Cc1c2n(c3c(=S)nc[nH]c13)CCCCC2	i	i	i	96*	i	i
COc1ccc(-c2csc3ncnc(N4CCN(S(=O)(=O)c5ccc(Cl)s5)CC4)c23)cc1	i	i	i	x	i	i
O=C(O)c1ccc(CNC(=O)c2ccccc2NC(=O)c2ccc([N+](=O)[O-])cc2)cc1	-4.9*	i	i	9	i	i
CCOc1ccc(C(=O)NCCNC(=O)c2ccc(OCC)cc2)cc1	i	i	i	-3	i	i
O=C(O)Cc1sc(N/N=C\c2ccncc2)nc1-c1ccccc1	-5.8*	i	i	32	i	i
O=C(N/N=C/c1ccsc1)c1c[nH]c2ccccc12	i	i	i	43	i	i
CCCn1nnnc1SCC(=O)NC1CCCC1	i	i	i	0	i	i

Compound activity from PubChem BioAssay.
